ChEMBL document CHEMBL1157144, “Novel 16-membered macrolides modified at C-12 and C-13 positions of midecamycin A1 and miokamycin. Part 1: Synthesis and evaluation of 12,13-carbamate and 12-arylalkylamino-13-hydroxy analogues” (2008)
In brackets after ≈: the same amount, converted by molar mass.

How the values were obtained:
Assay type in all cases: functional
[1] = system: Staphylococcus aureus; test: Antibacterial activity against ermB-inducible resistant Staphylococcus aureus after 20 hrs by agar dilution method
In short: (§1)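 Agar dilution MIC. The inoculum came from a seed culture in Sensitivity test broth. A 5 µl portion of a cell suspension of about 10^6 CFU/ml was inoculated onto Sensitivity disk agar supplemented with 5% horse blood. Plates were incubated at 37 °C for 20 h, then MIC was read.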

[2] = system: Haemophilus influenzae; test: Antibacterial activity against standard Haemophilus influenzae after 20 hrs by agar dilution method
In short: (§2)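 MIC by agar dilution. Strains grown on blood agar plates for seed culture. About 5 µl of a suspension of roughly 10^6 CFU/ml spotted onto Sensitivity disk agar with 5% horse blood. Plates incubated at 37 °C for 20 h, then MIC read.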

[3] = system: Streptococcus pyogenes; test: Antibacterial activity against ermB-constitutive resistant Streptococcus pyogenes after 20 hrs by agar dilution method
In short: (§3)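 Agar dilution MIC. Streptococcal strains were pre-cultured on blood agar plates. A 5 µl portion of a cell suspension of about 10^6 CFU/ml was inoculated onto Sensitivity disk agar supplemented with 5% horse blood. Plates were incubated at 37 °C for 20 h, then MIC was read.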

[4] = system: Streptococcus pyogenes; test: Antibacterial activity against standard Streptococcus pyogenes after 20 hrs by agar dilution method; in short: as §2
[5] = system: Staphylococcus aureus; test: Antibacterial activity against susceptible Staphylococcus aureus after 20 hrs by agar dilution method; in short: as §1
[6] = system: Streptococcus pneumoniae; test: Antibacterial activity against susceptible Streptococcus pneumoniae after 20 hrs by agar dilution method; in short: as §2
[7] = system: Moraxella catarrhalis; test: Antibacterial activity against standard Moraxella catarrhalis after 20 hrs by agar dilution method; in short: as §2
[8] = system: Haemophilus influenzae; test: Antibacterial activity against susceptible Haemophilus influenzae after 20 hrs by agar dilution method; in short: as §2
[9] = system: Streptococcus pneumoniae; test: Antibacterial activity against ermB-inducible resistant Streptococcus pneumoniae after 20 hrs by agar dilution method; in short: as §3
[10] = system: Staphylococcus aureus; test: Antibacterial activity against ermA-constitutive resistant Staphylococcus aureus after 20 hrs by agar dilution method; in short: as §1
[11] = system: Staphylococcus aureus; test: Antibacterial activity against ermC-inducible resistant Staphylococcus aureus after 20 hrs by agar dilution method; in short: as §1
[12] = system: Streptococcus pneumoniae; test: Antibacterial activity against ermB-constitutive resistant Streptococcus pneumoniae after 20 hrs by agar dilution method; in short: as §3
[13] = system: Streptococcus pneumoniae; test: Antibacterial activity against mefE efflux-resistant Streptococcus pneumoniae after 20 hrs by agar dilution method; in short: as §3
[14] = system: Staphylococcus aureus; test: Antibacterial activity against standard Staphylococcus aureus after 20 hrs by agar dilution method; in short: as §1
[15] = system: Streptococcus pyogenes; test: Antibacterial activity against mefE efflux-resistant Streptococcus pyogenes after 20 hrs by agar dilution method; in short: as §3

Structure (SMILES) | MIC [1] [µg/mL] | MIC [2] [µg/mL] | MIC [3] [µg/mL] | MIC [4] [µg/mL] | MIC [5] [µg/mL] | MIC [6] [µg/mL] | MIC [7] [µg/mL] | MIC [8] [µg/mL] | MIC [9] [µg/mL] | MIC [10] [µg/mL] | MIC [11] [µg/mL] | MIC [12] [µg/mL] | MIC [13] [µg/mL] | MIC [14] [µg/mL] | MIC [15] [µg/mL]
CCC(=O)O[C@@H]1CC(=O)O[C@H](C)C[C@H](O)[C@H](N(C)CCCc2ccccc2)/C=C/[C@H](OC(C)=O)[C@H](C)C[C@H](CC=O)[C@H](O[C@@H]2O[C@H](C)[C@@H](O[C@H]3C[C@@](C)(OC(C)=O)[C@@H](OC(=O)CC)[C@H](C)O3)[C@H](N(C)C)[C@H]2O)[C@H]1OC | 0.2 (≈ 0.188 µM) | 3.13 (≈ 2.94 µM) | 50 (≈ 47 µM) | 0.05 (≈ 0.047 µM) | 0.39 (≈ 0.367 µM) | 0.05 (≈ 0.047 µM) | 0.39 (≈ 0.367 µM) | 25 (≈ 23.5 µM) | 1.56 (≈ 1.47 µM) | > 100 | 0.39 (≈ 0.367 µM) | > 100 | 0.1 (≈ 0.094 µM) | 0.39 (≈ 0.367 µM) | 0.1 (≈ 0.094 µM)
CCC(=O)O[C@@H]1CC(=O)O[C@H](C)C[C@H](O)[C@H](N(C)CCCc2cccc3ccccc23)/C=C/[C@H](OC(C)=O)[C@H](C)C[C@H](CC=O)[C@H](O[C@@H]2O[C@H](C)[C@@H](O[C@H]3C[C@@](C)(O)[C@@H](OC(=O)CC)[C@H](C)O3)[C@H](N(C)C)[C@H]2O)[C@H]1OC | 3.13 (≈ 2.92 µM) | 6.25 (≈ 5.83 µM) | 50 (≈ 46.7 µM) | 0.1 (≈ 0.0933 µM) | 0.39 (≈ 0.364 µM) | 0.1 (≈ 0.0933 µM) | 0.78 (≈ 0.728 µM) | 25 (≈ 23.3 µM) | 6.25 (≈ 5.83 µM) | > 100 | 0.78 (≈ 0.728 µM) | 50 (≈ 46.7 µM) | 0.1 (≈ 0.0933 µM) | 0.39 (≈ 0.364 µM) | 0.2 (≈ 0.187 µM)
CCC(=O)O[C@@H]1CC(=O)O[C@H](C)C[C@H](O)[C@H](N(C)CCCc2cnc3ccccc3c2)/C=C/[C@H](OC(C)=O)[C@H](C)C[C@H](CC=O)[C@H](O[C@@H]2O[C@H](C)[C@@H](O[C@H]3C[C@@](C)(O)[C@@H](OC(=O)CC)[C@H](C)O3)[C@H](N(C)C)[C@H]2O)[C@H]1OC | 0.2 (≈ 0.187 µM) | 3.13 (≈ 2.92 µM) | > 100 | 0.1 (≈ 0.0933 µM) | 0.39 (≈ 0.364 µM) | 0.05 (≈ 0.0466 µM) | 0.78 (≈ 0.727 µM) | 25 (≈ 23.3 µM) | 12.5 (≈ 11.7 µM) | > 100 | 0.39 (≈ 0.364 µM) | > 100 | 0.1 (≈ 0.0933 µM) | 0.39 (≈ 0.364 µM) | 0.2 (≈ 0.187 µM)
CCC(=O)O[C@@H]1CC(=O)O[C@H](C)C[C@H](O)[C@H](N(C)CCCCCCCc2ccccc2)/C=C/[C@H](OC(C)=O)[C@H](C)C[C@H](CC=O)[C@H](O[C@@H]2O[C@H](C)[C@@H](O[C@H]3C[C@@](C)(O)[C@@H](OC(=O)CC)[C@H](C)O3)[C@H](N(C)C)[C@H]2O)[C@H]1OC | 0.78 (≈ 0.724 µM) | 12.5 (≈ 11.6 µM) | 25 (≈ 23.2 µM) | 0.39 (≈ 0.362 µM) | 0.78 (≈ 0.724 µM) | 0.39 (≈ 0.362 µM) | 3.13 (≈ 2.91 µM) | 25 (≈ 23.2 µM) | 12.5 (≈ 11.6 µM) | 100 (≈ 92.8 µM) | 1.56 (≈ 1.45 µM) | 25 (≈ 23.2 µM) | 0.39 (≈ 0.362 µM) | 1.56 (≈ 1.45 µM) | 0.78 (≈ 0.724 µM)
CCC(=O)O[C@@H]1CC(=O)O[C@H](C)C[C@H](O)[C@H](N(C)Cc2ccccc2)/C=C/[C@H](OC(C)=O)[C@H](C)C[C@H](CC=O)[C@H](O[C@@H]2O[C@H](C)[C@@H](O[C@H]3C[C@@](C)(O)[C@@H](OC(=O)CC)[C@H](C)O3)[C@H](N(C)C)[C@H]2O)[C@H]1OC | 0.2 (≈ 0.201 µM) | 3.13 (≈ 3.15 µM) | > 100 | 0.1 (≈ 0.101 µM) | 0.39 (≈ 0.393 µM) | 0.1 (≈ 0.101 µM) | 0.39 (≈ 0.393 µM) | 25 (≈ 25.2 µM) | 100 (≈ 101 µM) | > 100 | 0.39 (≈ 0.393 µM) | > 100 | 0.1 (≈ 0.101 µM) | 0.39 (≈ 0.393 µM) | 0.39 (≈ 0.393 µM)
CCC(=O)O[C@@H]1CC(=O)O[C@H](C)C[C@H](O)[C@H](N(C)C)/C=C/[C@H](OC(C)=O)[C@H](C)C[C@H](CC=O)[C@H](O[C@@H]2O[C@H](C)[C@@H](O[C@H]3C[C@@](C)(O)[C@@H](OC(=O)CC)[C@H](C)O3)[C@H](N(C)C)[C@H]2O)[C@H]1OC | 1.56 (≈ 1.7 µM) | 1.56 (≈ 1.7 µM) | > 100 | 0.2 (≈ 0.218 µM) | 0.78 (≈ 0.851 µM) | 0.2 (≈ 0.218 µM) | 1.56 (≈ 1.7 µM) | 25 (≈ 27.3 µM) | > 100 | > 100 | 0.78 (≈ 0.851 µM) | > 100 | 0.2 (≈ 0.218 µM) | 0.78 (≈ 0.851 µM) | 0.39 (≈ 0.425 µM)
CCC(=O)O[C@@H]1CC(=O)O[C@H](C)C[C@H](O)[C@H](N(C)CCCCCCc2ccccc2)/C=C/[C@H](OC(C)=O)[C@H](C)C[C@H](CC=O)[C@H](O[C@@H]2O[C@H](C)[C@@H](O[C@H]3C[C@@](C)(O)[C@@H](OC(=O)CC)[C@H](C)O3)[C@H](N(C)C)[C@H]2O)[C@H]1OC | 0.2 (≈ 0.188 µM) | 6.25 (≈ 5.88 µM) | 25 (≈ 23.5 µM) | 0.2 (≈ 0.188 µM) | 0.39 (≈ 0.367 µM) | 0.1 (≈ 0.094 µM) | 0.78 (≈ 0.734 µM) | 25 (≈ 23.5 µM) | 6.25 (≈ 5.88 µM) | 100 (≈ 94 µM) | 0.39 (≈ 0.367 µM) | 50 (≈ 47 µM) | 0.2 (≈ 0.188 µM) | 0.39 (≈ 0.367 µM) | 0.2 (≈ 0.188 µM)
CCC(=O)O[C@@H]1CC(=O)O[C@H](C)C[C@H](O)[C@H](N(C)CCCc2ccnc3ccccc23)/C=C/[C@H](OC(C)=O)[C@H](C)C[C@H](CC=O)[C@H](O[C@@H]2O[C@H](C)[C@@H](O[C@H]3C[C@@](C)(O)[C@@H](OC(=O)CC)[C@H](C)O3)[C@H](N(C)C)[C@H]2O)[C@H]1OC | 0.1 (≈ 0.0933 µM) | 1.56 (≈ 1.45 µM) | > 100 | 0.05 (≈ 0.0466 µM) | 0.1 (≈ 0.0933 µM) | 0.013 (≈ 0.0121 µM) | 0.39 (≈ 0.364 µM) | 12.5 (≈ 11.7 µM) | 0.78 (≈ 0.727 µM) | > 100 | 0.2 (≈ 0.187 µM) | 50 (≈ 46.6 µM) | 0.025 (≈ 0.0233 µM) | 0.1 (≈ 0.0933 µM) | 0.1 (≈ 0.0933 µM)
CCC(=O)O[C@@H]1CC(=O)O[C@H](C)C[C@H](O)[C@H](N(C)CCCc2cnc3ccccc3c2)/C=C/[C@H](OC(C)=O)[C@H](C)C[C@H](CC=O)[C@H](O[C@@H]2O[C@H](C)[C@@H](O)[C@H](N(C)C)[C@H]2O)[C@H]1OC | 1.56 (≈ 1.79 µM) | 1.56 (≈ 1.79 µM) | > 100 | 0.78 (≈ 0.894 µM) | 1.56 (≈ 1.79 µM) | 0.2 (≈ 0.229 µM) | 0.2 (≈ 0.229 µM) | 6.25 (≈ 7.17 µM) | > 100 | > 100 | 1.56 (≈ 1.79 µM) | > 100 | 0.39 (≈ 0.447 µM) | 1.56 (≈ 1.79 µM) | 3.13 (≈ 3.59 µM)
CCC(=O)O[C@@H]1CC(=O)O[C@H](C)C[C@H](O)[C@H](N(C)CCCc2ccnc3ccccc23)/C=C/[C@H](OC(C)=O)[C@H](C)C[C@H](CC=O)[C@H](O[C@@H]2O[C@H](C)[C@@H](O)[C@H](N(C)C)[C@H]2O)[C@H]1OC | 0.39 (≈ 0.447 µM) | 0.39 (≈ 0.447 µM) | > 50 | 0.1 (≈ 0.115 µM) | 0.39 (≈ 0.447 µM) | 0.025 (≈ 0.0287 µM) | 0.05 (≈ 0.0573 µM) | 1.56 (≈ 1.79 µM) | 12.5 (≈ 14.3 µM) | > 50 | 0.39 (≈ 0.447 µM) | > 50 | 0.1 (≈ 0.115 µM) | 0.2 (≈ 0.229 µM) | 1.56 (≈ 1.79 µM)
